Test results reported in ChEMBL document CHEMBL2176870 (J Med Chem, 2012).
In brackets after ≈: the same amount, converted by molar mass. Activity calls are given as the source filed them. The calls are words filed in the database; no cut-off is given here.

How the values were obtained:
[1] = Terminal elimination half life in Sprague-Dawley rat plasma at 2 x 50 mg/kg, iv; format: ADME, organism-based; set-up: dose 50 mg/kg, route intravenous; settings: read-out: beta t1/2 (converted)
In short: (§1)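 Female Sprague–Dawley rats given two iv doses of 50 mg/kg. Levels measured in plasma, liver, kidney, brain, heart and lung. Cmax reported as ng/g for tissue and ng/mL for plasma; AUC(0–∞) as ng·h/mL. Half-life is the terminal elimination value.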

[2] = Terminal elimination half life in Sprague-Dawley rat heart at 2 x 50 mg/kg, iv; format: ADME, organism-based; set-up: dose 50 mg/kg, route intravenous; settings: read-out: beta t1/2 (converted); in short: as §1
[3] = test system: Staphylococcus aureus; test: Antibacterial activity against methicillin-resistant Staphylococcus aureus NRS384 assessed as killing activity at 600 to 1200 mg q8h with prolonged infusion of 2 hrs; format: functional, organism-based
[4] = test system: Escherichia coli; test: Antibacterial activity against Escherichia coli; format: functional
[5] = test system: Escherichia coli; test: Antibacterial activity against Escherichia coli C7 after 18 hrs by broth microdilution method; format: functional; settings: C7, 18 h
[6] = test system: Canis familiaris; test: Toxicity in beagle dog assessed as clinical signs of toxicity up to 100 mg/kg, iv; format: organism-based, Canis lupus familiaris; set-up: dose 100 mg/kg, route intravenous; settings: in vivo
In short: (§2)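 Beagle dogs given single iv infusions up to 100 mg/kg. Clinical signs and cardiovascular function, including QT interval, were monitored.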

[7] = AUC (0 to infinity) in Sprague-Dawley rat heart at 2 x 50 mg/kg, iv; format: ADME, organism-based; set-up: time infinity, dose 50 mg/kg, route intravenous; in short: as §1
[8] = Plasma clearance in Sprague-Dawley rat plasma at 2 x 50 mg/kg, iv; format: ADME, organism-based; set-up: dose 50 mg/kg, route intravenous
[9] = test system: Proteus mirabilis; test: Antibacterial activity against Proteus mirabilis; format: functional
[10] = test system: Staphylococcus aureus; test: Antibacterial activity against methicillin-resistant Staphylococcus aureus NRS382; format: functional
In short: (§3)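 CLSI broth microdilution: serial 2-fold dilutions from 0.06 to 64 μg/mL in cation-adjusted Mueller–Hinton broth, inoculum 5 × 10^5 CFU/mL, 35 °C for 18 h. MIC is the lowest concentration with no visible growth.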

[11] = Toxicity in iv dosed rat administered bid for 2 weeks; format: organism-based; settings: in vivo
In short: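 Rats dosed iv twice daily for 14 days. NOAEL assessed from clinical findings and from macroscopic and microscopic examination.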

[12] = AUC (0 to infinity) in Sprague-Dawley rat brain at 2 x 50 mg/kg, iv; format: ADME, organism-based; set-up: time infinity, dose 50 mg/kg, route intravenous; in short: as §1
[13] = Toxicity in iv dosed dog administered bid for 2 weeks; format: organism-based, Canis lupus familiaris; settings: in vivo
In short: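 Dogs dosed iv twice daily for 14 days; NOAEL determined, with body weight monitored.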

[14] = Cmax in Sprague-Dawley rat heart at 2 x 50 mg/kg, iv; format: ADME, organism-based; set-up: dose 50 mg/kg, route intravenous; in short: as §1
[15] = Cmax in Sprague-Dawley rat brain at 2 x 50 mg/kg, iv; format: ADME, organism-based; set-up: dose 50 mg/kg, route intravenous; in short: as §1
[16] = test system: Enterococcus faecalis; test: Antibacterial activity against Enterococcus faecalis ATCC 29212 after 18 hrs by broth microdilution method; format: functional; settings: ATCC 29212, 18 h
In short: (§4)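 CLSI broth microdilution with serial 2-fold dilutions from 0.06 to 64 μg/mL. Cation-adjusted Mueller–Hinton broth, inoculum 5 × 10^5 CFU/mL, incubated at 35 °C for 18 h. MIC taken as the lowest concentration with no visible growth.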

[17] = Terminal elimination half life in Sprague-Dawley rat brain at 2 x 50 mg/kg, iv; format: ADME, organism-based; set-up: dose 50 mg/kg, route intravenous; settings: read-out: beta t1/2 (converted); in short: as §1
[18] = test system: Staphylococcus aureus; test: Antibacterial activity against methicillin-resistant Staphylococcus aureus NRS382 infected in Swiss mouse; format: functional
In short: (§5)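 Murine lethal systemic infection by intraperitoneal MRSA challenge. A single subcutaneous dose was given 5 min after infection.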

[19] = test system: Staphylococcus aureus; test: Antibacterial activity against Staphylococcus aureus CIP54.146 after 18 hrs by broth microdilution method; format: functional; settings: CIP54.146, 18 h; in short: as §4
[20] = Cytotoxicity against human HepG2 cells; format: cell-based; settings: read-out: ED50 (the source's name)
[21] = test system: Canis familiaris; test: Toxicity in beagle dog assessed as cardiovascular functions up to 100 mg/kg, iv; format: organism-based, Canis lupus familiaris, Heart; set-up: dose 100 mg/kg, route intravenous; settings: in vivo; in short: as §2
[22] = Cmax in Sprague-Dawley rat lung at 2 x 50 mg/kg, iv; format: ADME, organism-based; set-up: dose 50 mg/kg, route intravenous; in short: as §1
[23] = Terminal elimination half life in Sprague-Dawley rat lung at 2 x 50 mg/kg, iv; format: ADME, organism-based; set-up: dose 50 mg/kg, route intravenous; settings: read-out: beta t1/2 (converted); in short: as §1
[24] = AUC (0 to infinity) in Sprague-Dawley rat plasma at 2 x 50 mg/kg, iv; format: ADME, organism-based; set-up: time infinity, dose 50 mg/kg, route intravenous; in short: as §1
[25] = test system: Rattus norvegicus; test: Toxicity in rat assessed as effect on central nervous system and respiratory functions up to 200 mg/kg, iv; format: organism-based; set-up: dose 200 mg/kg, route intravenous; settings: in vivo
In short: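 Safety pharmacology in rats given single iv injections up to 200 mg/kg. Clinical signs, central nervous system effects and respiratory function were monitored.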

[26] = Toxicity in iv dosed mouse; format: organism-based; settings: in vivo
In short: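 Single intravenous dosing in mice; maximum tolerated dose determined.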

[27] = test system: Streptococcus pneumoniae; test: Antibacterial activity against Streptococcus pneumoniae D39 after 18 hrs by broth microdilution method; format: functional; settings: D39, 18 h
In short: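 CLSI broth microdilution with 2-fold dilutions from 0.06 to 64 μg/mL. Cation-adjusted Mueller–Hinton broth with 2.5% lysed horse blood, inoculum 5 × 10^5 CFU/mL, grown at 35 °C for 18 h in 5% CO2. MIC is the lowest concentration showing no visible growth.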

[28] = AUC (0 to infinity) in Sprague-Dawley rat kidney at 2 x 50 mg/kg, iv; format: ADME, organism-based; set-up: time infinity, dose 50 mg/kg, route intravenous; in short: as §1
[29] = test system: Staphylococcus aureus; test: Antibacterial activity against methicillin-resistant Staphylococcus aureus NRS385 infected in Swiss mouse; format: functional; in short: as §5
[30] = test system: Staphylococcus aureus; test: Antibacterial activity against methicillin-susceptible Staphylococcus aureus; format: functional
[31] = Toxicity in iv dosed rat; format: organism-based; settings: in vivo
In short: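 Rats given a single intravenous dose for maximum tolerated dose. A separate 2-week study used twice-daily intravenous dosing, with NOAEL set from clinical findings and macroscopic and microscopic examination. Safety pharmacology used single intravenous injections up to 200 mg/kg, assessing central nervous system and respiratory functions.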

[32] = target: T1, Enoyl-[acyl-carrier-protein] reductase [NADPH] FabI (Staphylococcus aureus, UniProt Q6GI75); test: Inhibition of Staphylococcus aureus recombinant FabI using trans-2-octenoyl N-acetylcysteamine thioester as substrate preincubated for 60 mins
T1 sequence (Q6GI75 whole entry): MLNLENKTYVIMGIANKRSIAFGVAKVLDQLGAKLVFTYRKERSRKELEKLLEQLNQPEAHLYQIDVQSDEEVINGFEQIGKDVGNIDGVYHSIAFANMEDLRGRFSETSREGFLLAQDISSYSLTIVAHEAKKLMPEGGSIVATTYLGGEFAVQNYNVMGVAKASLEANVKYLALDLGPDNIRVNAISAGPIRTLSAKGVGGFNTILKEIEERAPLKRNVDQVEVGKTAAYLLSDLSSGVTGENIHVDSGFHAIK
In short: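 Recombinant S. aureus FabI (2 nM) in 50 mM ADA pH 6.5, 1 mM DTT, 0.006% Triton X-100, 50 mM NaCl. Preincubated 60 min at room temperature with 40 μM NADPH, 10 μM NADP+ and inhibitor in DMSO. Reaction started with 100 μM t-o-NAC. Inhibition versus untreated samples; IC50 by Langmuir fit.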

[33] = test system: Staphylococcus aureus; test: Antibacterial activity against methicillin-resistant Staphylococcus aureus NRS384; format: functional; in short: as §3
[34] = test system: Staphylococcus aureus; test: Antibacterial activity against community acquired methicillin-resistant Staphylococcus aureus; format: functional
[35] = test system: Moraxella catarrhalis; test: Antibacterial activity against Moraxella catarrhalis; format: functional
[36] = Terminal elimination half life in Sprague-Dawley rat kidney at 2 x 50 mg/kg, iv; format: ADME, organism-based; set-up: dose 50 mg/kg, route intravenous; settings: read-out: beta t1/2 (converted); in short: as §1
[37] = target: Albumin (Homo sapiens, UniProt P02768); test: Binding affinity to human serum albumin; format: ADME; settings: isolated protein
Albumin, sequence (P02768 whole entry): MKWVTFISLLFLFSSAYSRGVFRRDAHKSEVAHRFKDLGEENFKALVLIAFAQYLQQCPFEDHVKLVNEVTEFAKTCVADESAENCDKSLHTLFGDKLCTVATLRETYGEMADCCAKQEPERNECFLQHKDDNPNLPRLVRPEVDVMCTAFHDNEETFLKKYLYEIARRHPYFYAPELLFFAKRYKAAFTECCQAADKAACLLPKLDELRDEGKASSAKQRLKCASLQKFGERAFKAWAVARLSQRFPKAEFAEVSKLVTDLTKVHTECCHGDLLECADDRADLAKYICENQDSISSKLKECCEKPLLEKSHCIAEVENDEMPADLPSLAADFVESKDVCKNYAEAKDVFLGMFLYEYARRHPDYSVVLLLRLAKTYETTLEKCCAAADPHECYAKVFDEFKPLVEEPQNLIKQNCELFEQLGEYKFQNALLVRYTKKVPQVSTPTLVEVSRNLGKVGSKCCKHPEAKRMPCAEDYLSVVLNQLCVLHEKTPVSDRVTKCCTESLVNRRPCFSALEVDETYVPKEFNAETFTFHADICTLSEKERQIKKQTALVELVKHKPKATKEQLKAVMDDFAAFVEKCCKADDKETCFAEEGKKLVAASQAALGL

[38] = AUC (0 to infinity) in Sprague-Dawley rat liver at 2 x 50 mg/kg, iv; format: ADME, organism-based; set-up: time infinity, dose 50 mg/kg, route intravenous; in short: as §1

In the case of `CCc1cc(O)c(Oc2ccc(C(N)=O)cc2F)cc1F`, the half-life [1] is reported as 4.9 h, the half-life [2] is reported as 5 h and the Activity [3] is reported as “Active”. The MIC90 [4] was 1 µg/mL (≈ 3.41 µM), the MIC [5] was 0.5 µg/mL (≈ 1.7 µM) and the Activity [6] was “Non-toxic”. It also gave an AUC(0-inf) [7] of 23900 ng·h/mL, a clearance [8] of 107 mL/min/kg and an MIC90 [9] of 2 µg/mL (≈ 6.82 µM). The MIC [10] was 0.06 µg/mL (≈ 0.205 µM), the NOAEL at 336 h [11] was 200 mg/kg/day and the AUC(0-inf) [12] was 27600 ng·h/mL. It also gave an NOAEL at 336 h [13] of 100 mg/kg/day, a Cmax [14] of 42100 ng/g and a Cmax [15] of 37800 ng/g. The MIC [16] was > 32 µg/mL, the half-life [17] was 4.2 h and the ED50 [18] was 19.3 mg/kg. The MIC [19] was 0.062 µg/mL (≈ 0.211 µM), the CC50 [20] was > 32 µg/mL and the Activity [21] was “Non-toxic”. It also gave a Cmax [22] of 28900 ng/g, a half-life [23] of 5.9 h and an AUC(0-inf) [24] of 13900 ng·h/mL. The Activity [25] was “Non-toxic”, the MTD [26] was > 200 mg/kg and the MIC [27] was > 32 µg/mL. For the same compound, the AUC(0-inf) [28] was 20300 ng·h/mL, the ED50 [29] was 28.3 mg/kg and the MIC90 [30] was 0.06 µg/mL (≈ 0.205 µM). For the same compound, the MTD [31] was > 200 mg/kg, the IC50 [32] was 12 nM and the MIC [33] was 0.06 µg/mL (≈ 0.205 µM). The MIC90 [34] was ≤ 0.03 µg/mL, the MIC90 [35] was 2 µg/mL (≈ 6.82 µM) and the half-life [36] was 8.5 h. The Activity [37] was 95% and the AUC(0-inf) [38] was 105000 ng·h/mL.
